Experimental data published in article PMC5568800 (Investigative ophthalmology & visual science, 2009).
Where two headings read alike, the source gives them in different places.

What was measured:
[1] = molecular target: X2IRBP (second module of Xenopus IRBP), wild-type sequence; assay: Titration monitoring quenching of tryptophan; format: binding; details: read-out: Kd, Quenching, excitation 280 nm, emission 340 nm
Method in brief: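 Purified X2IRBP (Xenopus IRBP 313–612, TEV-cleaved His-fusion, Ni plus Q Sepharose purified) was titrated with all-trans or 11-cis retinol (ethanol stocks). Protein fluorescence at 340 nm (excitation 280 nm) was normalized to maximal quenching. All-trans data were averaged over three independent titrations. Kd and N came from a nonlinear least-squares fit to a noninteracting single-site-class binding equation.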

W587F X2IRBP [2] = assay: Titration monitoring enhancement of retinol fluorescence, W587F mutant; format: binding, Xenopus; details: read-out: Kd, Enhancement, 11-cis retinol, excitation 324 nm, emission 475 nm, Figure 7
Method in brief: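 The W587F mutant was introduced into X2IRBP-pET30 by site-directed mutagenesis, sequence-verified, then expressed in E. coli BLR(DE3) (1 mM IPTG, 22°C, 18 h) and purified by Ni-affinity, TEV cleavage and Q Sepharose. 11-cis retinol, made by NaBH4 reduction of 11-cis retinal and HPLC-checked, was titrated in. Kd came from a nonlinear least-squares single-site-class fit.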

W450F X2IRBP [3] = assay: Titration monitoring enhancement of retinol fluorescence, W450F mutant; format: binding, Xenopus
Method in brief: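 All-trans retinol titration of the E. coli-expressed, TEV-cleaved Xenopus X2IRBP mutant, read as retinol fluorescence enhancement (ex 330 nm, em 480 nm). Nonspecific signal was subtracted using a titration into fluorescence-matched NAT solution, and the inner filter effect was corrected graphically. Three independent titrations were averaged. Kd from a nonlinear least-squares fit assuming a single type of noninteracting site.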

W587F X2IRBP [4] = assay: Titration monitoring quenching of tryptophan fluorescence, W587F mutant; format: binding, Xenopus
[5] = molecular target: X2IRBP (second module of Xenopus IRBP), wild-type sequence; format: binding; details: read-out: Kd, Enhancement
Method in brief: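 Purified X2IRBP (Xenopus IRBP 313–612; His-fusion, TEV-cleaved, Ni and anion-exchange purified; quantified by A280 and amino acid analysis) was titrated with all-trans or 11-cis retinol. 11-cis retinol was made by NaBH4 reduction of 11-cis retinal. For all-trans, nonspecific signal from titration into fluorescence-matched NAT was subtracted and three independent titrations were averaged. Kd came from a nonlinear least-squares single-site-class fit.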

[6] = molecular target: X2IRBP (second module of Xenopus IRBP), wild-type sequence; assay: Energy transfer titration, X2IRBP of wild-type sequence; format: binding; details: read-out: Kd, Energy Transfer; all-trans retinol; excitation 280 nm, emission 480 nm; Figure 4
Method in brief: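 X2IRBP (Xenopus IRBP residues 313–612) was expressed in E. coli BLR(DE3) as a His-tag fusion, TEV-cleaved, and purified by Ni-affinity and Q Sepharose. Concentration was set by A280 and amino acid analysis. All-trans retinol from fresh ethanol stocks was titrated in. Three independent titrations were averaged. Kd and N came from a nonlinear least-squares fit assuming a single class of noninteracting sites.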

W450F X2IRBP [7] = assay: Energy transfer titration, W450F mutant; format: binding, Xenopus; details: read-out: Kd, Energy Transfer, all-trans retinol, Figure 4
Method in brief: (§1)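 Tag-free Xenopus IRBP second module (residues 313–612; His-tag cut by TEV protease), expressed in E. coli BLR(DE3) at 22°C for 18 h and purified on nickel then Q Sepharose columns. Titrated with all-trans retinol (fresh ethanol stock) and read by energy transfer (ex 280 nm, em 480 nm). Runs alternated between the two mutants, three per mutant, then averaged. Kd and N from a nonlinear least-squares fit to a single-class, noninteracting-site equation.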

W587F X2IRBP [8] = assay: Energy transfer titration, W587F mutant; format: binding, Xenopus; details: read-out: Kd, Energy Transfer, all-trans retinol, Figure 4
Method in brief: as §1

W450F X2IRBP [9] = assay: Titration monitoring quenching of tryptophan fluorescence, W450F mutant; format: binding, Xenopus; details: all-trans retinol, excitation 280 nm, emission 340 nm
Method in brief: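 Intrinsic tryptophan fluorescence quenching (ex 280 nm, em 340 nm) of tag-free recombinant Xenopus X2IRBP mutants during all-trans retinol titration. Signal normalized to the maximum quenching. Runs alternated between the W450F and W587F proteins, three titrations each, and were averaged. Binding parameters from a nonlinear least-squares fit to a single-class, noninteracting-site equation.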

X2IRBP = format: binding, Xenopus; details: oleic acid 0.67 to 2.66 μM; X2IRBP 1 μM; retinol fluorescence enhancement
Method in brief: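 X2IRBP (1 μM; recombinant Xenopus, tag removed by TEV) titrated with all-trans or 11-cis retinol in the presence of oleic acid at 0.67 to 2.66 μM. Binding followed by retinol fluorescence enhancement (ex 330 nm, em 480 nm).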

[10] = 11-cis retinol, X2IRBP of wild-type sequence, Figure 6

`CC1=C(/C=C/C(C)=C/C=C\C(C)=C\CO)C(C)(C)CCC1` [11-cis retinol] was tested, and the Kd [1, 10] was 0.042 ± 0.009 µM, the Kd (W587F X2IRBP [2]) was 0.132 ± 0.056 µM and the Kd (W450F X2IRBP [3]; read-out: Kd, Enhancement, 11-cis retinol, excitation 324 nm, emission 475 nm, Figure 7) was 0.218 ± 0.062 µM. For the same molecule, the Kd (W587F X2IRBP [4]; read-out: Kd, Quenching, 11-cis retinol, excitation 280 nm, emission 340 nm, Figure 7) was 0.024 ± 0.01 µM and the Kd [5, 10] was 0.077 ± 0.015 µM.

In the case of `CC1=C(/C=C/C(C)=C/C=C/C(C)=C/CO)C(C)(C)CCC1` [all-trans retinol], the Kd [6] is reported as 0.033 ± 0.008 µM, the Kd ([1]; all-trans retinol, Figure 4) is reported as 0.008 ± 0.003 µM and the Kd (W450F X2IRBP [7]) is reported as 0.29 ± 0.08 µM. For the same molecule, the Kd (W587F X2IRBP [8]) was 0.1 ± 0.01 µM, the Kd (W450F X2IRBP [3]; read-out: Kd, Enhancement, all-trans retinol, titrations of Figure 4) was 0.45 ± 0.11 µM and the Kd (W587F X2IRBP [4]; read-out: Kd, Quenching, all-trans retinol, titrations of Figure 4) was 0.05 ± 0.01 µM. The Kd ([5]; all-trans retinol, excitation 330 nm, emission 480 nm, Figure 4) was 0.07 ± 0.02 µM and the “Quenching of tryptophan fluorescence (result in words)” value (W450F X2IRBP [9]) was “No significant quenching”.

In the case of `CCCCCCCC/C=C\CCCCCCCC(=O)O` [oleic acid], the “Manner of inhibition of 11-cis and all-trans retinol binding to X2IRBP” value (X2IRBP) is reported as “noncompetitive”.
